Data as given in ChEMBL document CHEMBL1132328, “4-Hydroxy-1-[2-(4-hydroxyphenoxy)ethyl]-4-(4-methylbenzyl)piperidine: a novel, potent, and selective NR1/2B NMDA receptor antagonist” (J Med Chem, 1999).

Legend:
Rattus = assay: Inhibition of voltage -gated K+ currents was measured by whole cell voltage clamp recordings from dissociated rat superior cervical ganglion neurons at 10 uM; format: functional
Method in brief: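 SCG neurons from 1–4-day-old rat pups, recorded 24–48 h after plating. Whole-cell clamp held at -60 mV; 30-ms steps to +50 mV. Bath solution Hepes/glucose pH 7.4; pipette solution KCl/K-aspartate/EGTA pH 7.3. Compound diluted from 10 mM DMSO stock and applied by local perfusion after control responses. Result given as percent inhibition of sustained K+ current.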

[1] = target: T1, Adrenergic receptor alpha-1 (Rattus norvegicus, UniProt P15823+P23944+P43140); assay: Affinity for alpha-1 adrenergic receptor in rat was determined by [3H]- prazosin binding assay
T1 sequence (P15823 whole entry): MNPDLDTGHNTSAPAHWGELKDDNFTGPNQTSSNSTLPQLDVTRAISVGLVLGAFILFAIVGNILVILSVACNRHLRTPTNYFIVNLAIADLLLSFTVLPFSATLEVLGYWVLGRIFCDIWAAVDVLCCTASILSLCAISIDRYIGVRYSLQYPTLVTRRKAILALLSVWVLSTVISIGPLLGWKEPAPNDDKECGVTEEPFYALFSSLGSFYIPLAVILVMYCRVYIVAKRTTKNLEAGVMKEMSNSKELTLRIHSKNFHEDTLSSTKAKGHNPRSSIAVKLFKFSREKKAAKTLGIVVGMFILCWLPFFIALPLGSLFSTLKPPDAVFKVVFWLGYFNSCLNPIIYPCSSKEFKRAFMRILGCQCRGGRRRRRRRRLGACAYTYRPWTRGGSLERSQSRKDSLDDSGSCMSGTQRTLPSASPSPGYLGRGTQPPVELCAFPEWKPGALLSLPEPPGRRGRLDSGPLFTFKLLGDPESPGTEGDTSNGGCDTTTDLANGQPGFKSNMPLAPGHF
T1 sequence (P23944 whole entry): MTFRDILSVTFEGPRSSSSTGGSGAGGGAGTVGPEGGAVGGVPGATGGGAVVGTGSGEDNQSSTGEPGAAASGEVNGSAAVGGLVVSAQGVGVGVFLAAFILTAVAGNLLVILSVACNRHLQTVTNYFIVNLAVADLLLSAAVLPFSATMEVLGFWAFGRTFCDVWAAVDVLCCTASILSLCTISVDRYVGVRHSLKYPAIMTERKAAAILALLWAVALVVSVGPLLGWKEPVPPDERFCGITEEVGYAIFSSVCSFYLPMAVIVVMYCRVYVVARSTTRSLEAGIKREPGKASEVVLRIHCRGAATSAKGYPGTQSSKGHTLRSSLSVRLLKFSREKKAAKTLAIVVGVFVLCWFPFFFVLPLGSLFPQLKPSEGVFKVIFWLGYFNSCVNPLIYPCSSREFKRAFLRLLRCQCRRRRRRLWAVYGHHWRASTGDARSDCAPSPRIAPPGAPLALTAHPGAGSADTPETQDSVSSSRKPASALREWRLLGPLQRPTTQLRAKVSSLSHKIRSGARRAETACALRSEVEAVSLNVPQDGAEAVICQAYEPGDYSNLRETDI
T1 sequence (P43140 whole entry): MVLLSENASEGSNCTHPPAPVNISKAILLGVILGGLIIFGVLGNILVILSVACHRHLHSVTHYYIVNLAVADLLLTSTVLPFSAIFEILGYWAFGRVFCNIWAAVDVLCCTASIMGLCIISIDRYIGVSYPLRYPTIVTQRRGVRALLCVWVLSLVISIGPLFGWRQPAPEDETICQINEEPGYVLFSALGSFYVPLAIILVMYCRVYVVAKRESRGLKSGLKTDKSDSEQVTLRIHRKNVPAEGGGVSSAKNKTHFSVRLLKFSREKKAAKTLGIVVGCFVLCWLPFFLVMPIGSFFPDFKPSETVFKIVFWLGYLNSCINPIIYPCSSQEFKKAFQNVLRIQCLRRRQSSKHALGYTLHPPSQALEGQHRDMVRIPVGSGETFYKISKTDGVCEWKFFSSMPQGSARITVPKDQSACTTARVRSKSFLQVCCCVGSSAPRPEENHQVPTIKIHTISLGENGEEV
Method in brief: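 Rat cortex membranes (sucrose/Tris homogenate, washed three times in 140 mM NaCl/5 mM MgCl2/50 mM Tris-HCl pH 7.4) incubated with 0.8 nM [3H]prazosin for 60 min at room temperature. Test compounds at nine concentrations in duplicate, 1% DMSO final. Nonspecific binding defined with phentolamine. Reaction stopped by filtration through GF/B filters, then scintillation counting. IC50 from a sigmoidal fit.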

Mus musculus = organism: Mus musculus; assay: ED50 value was calculated by mouse electric shock assay (MES).; format: functional
Method in brief: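 Anticonvulsant testing in mice by maximal electroshock. Compounds dissolved in 0.05 M Tris and given iv. Seizure protection tested at peak activity, 2 min after dosing.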

[2] = target: Glutamate NMDA receptor; Grin1/Grin2b (Rattus norvegicus, UniProt P35439+Q00960); assay: In vitro inhibitory concentration against NMDA responses at NR1A/2B receptors expressed in Xenopus oocytes; format: functional, cell-based, Oocyte
Method in brief: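 Two-electrode voltage clamp of oocytes expressing cloned NR1A/2B, held at -70 mV in Ca2+-free Ringer (BaCl2 1.8 mM, Hepes 5 mM, pH 7.4). Drugs in DMSO (0.1–1% final) applied by bath perfusion. IC50 from partial 3–5-point concentration-inhibition curves fitted with residual minimum fixed at 0.15. Mean ± SE.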

[3] = target: Glutamate NMDA receptor; Grin1/Grin2a (Rattus norvegicus, UniProt P35439+Q00959); assay: In vitro inhibitory concentration against NMDA responses at cloned NR1A/2A receptors expressed in Xenopus oocytes; format: functional, cell-based, Oocyte
[4] = target: Glutamate NMDA receptor; Grin1/Grin2c (Rattus norvegicus, UniProt P35439+Q00961); assay: In vitro inhibitory concentration against NMDA responses at NR1A/2C receptors expressed in Xenopus oocytes; format: functional, cell-based, Oocyte
Chain of Glutamate NMDA receptor; Grin1/Grin2c (Q00961 whole entry, other chains not shown): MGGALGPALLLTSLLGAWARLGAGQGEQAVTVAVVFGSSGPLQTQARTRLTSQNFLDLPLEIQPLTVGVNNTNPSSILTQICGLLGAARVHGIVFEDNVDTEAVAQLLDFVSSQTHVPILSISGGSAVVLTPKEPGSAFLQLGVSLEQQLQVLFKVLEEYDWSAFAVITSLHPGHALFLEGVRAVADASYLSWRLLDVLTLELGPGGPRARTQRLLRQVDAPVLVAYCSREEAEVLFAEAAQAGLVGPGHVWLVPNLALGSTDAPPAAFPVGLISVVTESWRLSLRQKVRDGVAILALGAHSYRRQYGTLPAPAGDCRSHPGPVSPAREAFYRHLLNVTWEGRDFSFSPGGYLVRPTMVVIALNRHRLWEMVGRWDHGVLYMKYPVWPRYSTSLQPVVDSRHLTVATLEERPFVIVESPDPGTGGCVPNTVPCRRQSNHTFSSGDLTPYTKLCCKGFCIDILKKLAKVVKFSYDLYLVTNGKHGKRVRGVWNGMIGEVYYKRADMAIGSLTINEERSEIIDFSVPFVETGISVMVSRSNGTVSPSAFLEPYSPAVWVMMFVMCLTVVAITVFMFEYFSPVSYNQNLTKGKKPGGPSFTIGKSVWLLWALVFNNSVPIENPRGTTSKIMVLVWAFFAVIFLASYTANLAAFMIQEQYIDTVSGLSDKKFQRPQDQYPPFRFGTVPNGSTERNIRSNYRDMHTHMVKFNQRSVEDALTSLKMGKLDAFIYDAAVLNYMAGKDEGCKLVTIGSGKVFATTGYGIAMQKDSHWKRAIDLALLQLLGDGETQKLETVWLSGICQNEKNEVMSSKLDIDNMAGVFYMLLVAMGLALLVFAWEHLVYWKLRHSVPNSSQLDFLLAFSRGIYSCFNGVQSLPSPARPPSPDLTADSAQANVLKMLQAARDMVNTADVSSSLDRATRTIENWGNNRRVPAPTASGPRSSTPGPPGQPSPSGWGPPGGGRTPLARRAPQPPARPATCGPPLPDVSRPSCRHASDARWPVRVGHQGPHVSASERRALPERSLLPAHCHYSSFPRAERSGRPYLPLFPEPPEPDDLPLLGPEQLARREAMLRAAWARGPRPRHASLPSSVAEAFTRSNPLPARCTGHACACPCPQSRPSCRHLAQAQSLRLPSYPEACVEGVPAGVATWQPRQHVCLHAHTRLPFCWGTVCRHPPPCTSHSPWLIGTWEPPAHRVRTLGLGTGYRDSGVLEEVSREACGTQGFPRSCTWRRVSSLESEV

Chain of Glutamate NMDA receptor; Grin1/Grin2b (Q00960 whole entry, other chains not shown, the tested form may be a part): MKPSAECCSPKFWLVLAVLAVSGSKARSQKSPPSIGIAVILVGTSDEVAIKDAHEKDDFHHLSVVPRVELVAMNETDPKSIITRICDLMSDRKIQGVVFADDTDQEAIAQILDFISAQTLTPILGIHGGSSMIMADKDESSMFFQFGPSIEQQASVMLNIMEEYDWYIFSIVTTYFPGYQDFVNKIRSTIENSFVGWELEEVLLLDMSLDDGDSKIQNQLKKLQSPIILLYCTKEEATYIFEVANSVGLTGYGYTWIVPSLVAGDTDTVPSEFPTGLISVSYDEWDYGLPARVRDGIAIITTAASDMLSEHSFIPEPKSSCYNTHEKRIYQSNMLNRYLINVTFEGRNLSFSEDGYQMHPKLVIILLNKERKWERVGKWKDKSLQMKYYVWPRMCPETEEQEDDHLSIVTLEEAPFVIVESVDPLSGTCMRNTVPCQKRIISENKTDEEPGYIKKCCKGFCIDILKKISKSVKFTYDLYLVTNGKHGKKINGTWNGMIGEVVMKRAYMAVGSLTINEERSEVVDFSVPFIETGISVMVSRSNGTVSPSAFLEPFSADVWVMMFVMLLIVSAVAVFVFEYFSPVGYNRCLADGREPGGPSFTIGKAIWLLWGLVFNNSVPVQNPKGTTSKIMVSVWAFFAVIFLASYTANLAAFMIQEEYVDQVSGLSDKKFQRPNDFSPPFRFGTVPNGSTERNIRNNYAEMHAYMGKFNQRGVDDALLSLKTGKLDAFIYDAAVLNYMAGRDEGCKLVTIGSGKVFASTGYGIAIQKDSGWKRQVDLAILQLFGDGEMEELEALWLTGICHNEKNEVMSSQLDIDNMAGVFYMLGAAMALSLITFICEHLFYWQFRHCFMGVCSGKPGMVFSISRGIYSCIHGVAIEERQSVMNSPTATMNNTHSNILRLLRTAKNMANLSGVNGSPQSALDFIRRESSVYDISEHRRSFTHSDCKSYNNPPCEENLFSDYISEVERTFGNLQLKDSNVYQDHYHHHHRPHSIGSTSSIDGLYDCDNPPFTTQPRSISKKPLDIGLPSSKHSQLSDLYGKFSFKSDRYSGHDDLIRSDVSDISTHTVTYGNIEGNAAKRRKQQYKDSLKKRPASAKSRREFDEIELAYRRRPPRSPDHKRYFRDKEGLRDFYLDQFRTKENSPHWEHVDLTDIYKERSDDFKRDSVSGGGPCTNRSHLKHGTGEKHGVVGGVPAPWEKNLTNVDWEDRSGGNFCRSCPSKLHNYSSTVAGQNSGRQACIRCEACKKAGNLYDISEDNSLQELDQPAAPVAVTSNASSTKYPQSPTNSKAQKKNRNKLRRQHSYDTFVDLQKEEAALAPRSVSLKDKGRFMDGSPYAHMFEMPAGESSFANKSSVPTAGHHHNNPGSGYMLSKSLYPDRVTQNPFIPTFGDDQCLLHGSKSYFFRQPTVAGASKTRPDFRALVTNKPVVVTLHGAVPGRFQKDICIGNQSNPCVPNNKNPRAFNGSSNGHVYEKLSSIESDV
Chain of Glutamate NMDA receptor; Grin1/Grin2a (Q00959 whole entry, other chains not shown): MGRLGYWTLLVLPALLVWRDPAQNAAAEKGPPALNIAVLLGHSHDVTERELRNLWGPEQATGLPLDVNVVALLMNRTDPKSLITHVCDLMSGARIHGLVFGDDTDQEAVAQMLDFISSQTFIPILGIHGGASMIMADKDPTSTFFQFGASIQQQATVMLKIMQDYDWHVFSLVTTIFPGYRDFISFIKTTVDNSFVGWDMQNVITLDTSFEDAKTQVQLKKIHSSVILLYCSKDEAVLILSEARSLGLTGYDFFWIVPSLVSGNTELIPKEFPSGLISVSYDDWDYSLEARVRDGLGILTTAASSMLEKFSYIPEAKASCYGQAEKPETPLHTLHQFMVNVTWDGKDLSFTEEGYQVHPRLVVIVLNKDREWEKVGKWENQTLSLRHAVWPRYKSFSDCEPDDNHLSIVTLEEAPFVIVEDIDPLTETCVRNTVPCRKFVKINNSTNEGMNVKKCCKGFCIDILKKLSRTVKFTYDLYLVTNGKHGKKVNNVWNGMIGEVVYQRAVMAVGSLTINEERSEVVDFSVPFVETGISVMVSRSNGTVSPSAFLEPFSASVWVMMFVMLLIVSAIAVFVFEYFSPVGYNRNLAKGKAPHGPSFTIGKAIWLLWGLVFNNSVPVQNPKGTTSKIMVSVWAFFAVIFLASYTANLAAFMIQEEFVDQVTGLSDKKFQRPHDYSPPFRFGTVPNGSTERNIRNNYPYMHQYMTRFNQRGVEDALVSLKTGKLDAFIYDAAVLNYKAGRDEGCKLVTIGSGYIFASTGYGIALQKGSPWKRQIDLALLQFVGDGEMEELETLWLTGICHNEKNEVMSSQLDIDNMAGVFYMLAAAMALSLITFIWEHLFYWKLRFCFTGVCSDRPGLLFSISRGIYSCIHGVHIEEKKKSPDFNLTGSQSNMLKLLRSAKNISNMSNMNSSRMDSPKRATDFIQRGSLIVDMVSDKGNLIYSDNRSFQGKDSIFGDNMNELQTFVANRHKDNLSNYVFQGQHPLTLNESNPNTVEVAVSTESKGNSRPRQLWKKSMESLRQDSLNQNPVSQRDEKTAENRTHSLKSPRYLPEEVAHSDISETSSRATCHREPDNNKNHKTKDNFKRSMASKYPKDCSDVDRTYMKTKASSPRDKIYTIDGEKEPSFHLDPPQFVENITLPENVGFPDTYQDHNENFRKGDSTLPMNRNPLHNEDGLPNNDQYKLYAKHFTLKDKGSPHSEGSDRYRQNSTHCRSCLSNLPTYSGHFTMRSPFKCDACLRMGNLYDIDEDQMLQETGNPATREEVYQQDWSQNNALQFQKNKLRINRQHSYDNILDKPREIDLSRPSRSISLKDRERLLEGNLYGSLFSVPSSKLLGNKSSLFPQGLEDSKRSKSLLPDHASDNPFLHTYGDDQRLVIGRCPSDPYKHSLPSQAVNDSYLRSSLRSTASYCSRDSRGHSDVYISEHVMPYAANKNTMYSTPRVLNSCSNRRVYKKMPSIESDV

Row | Compound | inhibition at 10 µM (Rattus) | IC50 [1] | ED50 (Mus musculus) | IC50 [2] | IC50 [3] | IC50 [4]
1 | Oc1ccc(OCCN2CCC(Cc3ccc(F)cc3)CC2)cc1 | 53% | 1.6 µM | 3 mg/kg | 0.05 µM | 21 µM | > 100 µM
2 | Oc1ccc(OCCN2CCC(c3ccccc3)CC2)cc1 |  |  |  | 7.7 µM | 110 µM | > 100 µM
3 | c1ccc(CC2CCN(CCOc3ccccc3)CC2)cc1 | 65% | 0.82 µM | 2 mg/kg | 0.63 µM | > 100 µM | > 100 µM
4 | Cc1ccc(CC2CCN(CCOc3ccc(O)cc3)CC2)cc1 | 67% | 1.8 µM | 0.7 mg/kg | 0.028 µM | > 100 µM | > 100 µM
5 | C[C@@H]([C@H](O)c1ccc(O)cc1)N1CCC(Cc2ccccc2)CC1 [(R,S)-IFENPRODIL] | 54% | 0.22 µM | 7 mg/kg |  |  | 
6 | Cc1ccc(CC2(O)CCN(CCOc3ccc(O)cc3)CC2)cc1 | 23% | 27 µM | 1.5 mg/kg | 0.043 µM | > 100 µM | > 100 µM
7 | Oc1ccc(OCCN2CCC(Cc3ccccc3)CC2)cc1 | 46% | 0.47 µM | 2 mg/kg | 0.025 µM | > 100 µM | > 100 µM
8 | OC(CN1CCC(Cc2ccc(F)cc2)CC1)c1ccc(Cl)cc1 (configuration not stated) [ELIPRODIL] | 67% | 3.3 µM | 1 mg/kg | 1.4 µM | 100 µM | 100 µM
